Test results from paper PMC8896403 (Cancer chemotherapy and pharmacology, 2021).
Several values for one entry are separate records, joined by “and”; a condition that tells them apart may be missing. Equal entries are not always repeated. Where two headings read alike, the source gives them in different places.

Experiments:
[1] = cited from earlier work
[2] = Plasma and brain pharmacokinetics of panobinostat in CD-1 female mice; type: in vivo
Procedure, shortened: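 Single tail-vein dose of 15 mg/kg (3 mg/mL in PBS with 20% DMSO and 20% PEG-400) given to 12 mice, with 3 killed at each of 1, 2, 4 and 7 h. Heparinized plasma and brains frozen at −80 °C. LC–MS with internal standard, using 9-point 1–500 ng/mL calibration fitted by 1/x2 regression. Cmax taken as highest observed concentration, AUC1–7 by trapezoidal rule, and clearance from a […] model.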

[3] = Protein binding in murine plasma; type: in vitro ADME; conditions: murine plasma compartment
[4] = set-up: species or system human
[5] = Clearance predicted for the mouse by body surface area scaling; conditions: body surface area scaling from dog and rat
[6] = murine plasma; cited from earlier work
[7] = human plasma; cited from earlier work
P-gp = conditions: cited from earlier work
[8] = cited from earlier work; remark: listed apart in the source
human DIPG cell lines = conditions: cited from earlier work
DIPG cultures = conditions: cited from earlier work
[9] = cited from earlier work; remark: listed apart in the source
[10] = dog; cited from earlier work
[11] = rat; cited from earlier work
[12] = cited from earlier work; remark: listed apart in the source
[13] = IP and IV administration; cited from earlier work
refractory solid tumors = conditions: 9 pediatric patients; cited from earlier work
high-grade gliomas = conditions: in combination with bevacizumab, twelve patients; cited from earlier work
[14] = female, CD-1, mouse, brain, intravenous, 15 mg/kg
[15] = female, CD-1, mouse, brain, iv, 15 mg/kg
[16] = female, CD-1, mouse, brain/plasma, iv, 15 mg/kg
[17] = female, CD-1, mouse, plasma, intravenous, 15 mg/kg
[18] = female, CD-1, mouse, plasma, iv, 15 mg/kg
[19] = intraperitoneal injection, single time-point 4 h

## Cc1nc(Nc2ncc(C(=O)Nc3c(C)cccc3Cl)s2)cc(N2CCN(CCO)CC2)n1 [dasatinib]
[1]
  concentrations in the brain after inhibition of P-gp with everolimus: increased concentrations

## Cc1[nH]c2ccccc2c1CCNCc1ccc(/C=C/C(=O)NO)cc1 [panobinostat, 2-hydroxypropanoic acid, compound with 2-(E)-Nhydroxy-3-[4-[[[2-(2-methyl-1H-indol-3-yl)ethyl]amino]methyl]phenyl]-2-propenamide]
[2]; 15 mg/kg IV, mice, trapezoidal rule, 1 h to 7 h
  AUC1–7 for brain: 250 ng·h/g
[2]; [14]
  concentration at 1 h: 60.5 ng/g and 63.2 ng/mL and 181 nM
  concentration at 2 h: 42.9 ± 5.4 ng/g
  concentration at 4 h: 33.2 ± 6.1 ng/g
  concentration at 7 h: 28.1 ng/g and 29.4 ng/mL and 84.1 nM
[2]; [15]
  Cmax: 72.4 ng/g
  Vd: 49.8 L/kg
[2]; [16]
  Kp: 2.63
  Kp at 1 h: 2.22
  Kp at 2 h: 5.67
  Kp at 4 h: 22.4
  Kp at 7 h: 12.1
[2]; [17]
  Vd: 53.8 L/kg
  clearance: 967 mL/min/kg
  concentration at 1 h: 27.3 ± 2.5 ng/mL
  concentration at 2 h: 7.56 ± 1.8 ng/mL
  concentration at 4 h: 1.48 ± 0.56 ng/mL
  concentration at 7 h: 2.33 ± 1.18 ng/mL
[2]; [18]
  AUC: 95 ng·h/mL
  Cmax: 132 ng/mL
  Vd: 140 L/kg
  clearance: 1360 mL/min/kg
[3]
  drug unbound in plasma: 40%
[4]; corresponding to 45.95 ng/g
  expected human brain nanomolar concentration: approximately 142.2 nM
[4]; pediatric Cmax 20.7 ng/mL x brain to plasma ratio 2.22
  expected human brain concentration: approximately 45.95 ng/g
[5]
  clearance predicted in the mouse: 918 mL/min/kg
[6]
  protein binding: approximately 60%
[7]
  protein binding: 75–90%
P-gp
  P-gp substrate status: substrate of P-gp
[8]
  BCS class: Class II
  permeability (BCS): high permeability
  solubility (BCS): low solubility
Human DIPG cell lines; prior DIPG models
  IC50: 28.3 nM
Human DIPG cell lines; range in human DIPG cell lines
  IC50: 12.1 to 28.3 nM
DIPG cultures
  DIPG cultures demonstrating sensitivity: 12 of the 16
[9]
  brainstem concentration relative to cerebral cortex (times): more than 7
[9]; [19]
  concentration in brainstem tumor tissue: 550 ± 51 nM
  concentration in cerebral cortex: 70 ± 10 nM
[10]
  volume of distribution: 42 L/kg
[11]
  volume of distribution: 40.2 L/kg
[12]
  brain penetration in clinical reports: minimal to no brain penetration
[12]; prior studies
  concentrations in the CSF: negligible concentrations
[13]
  concentrations in xenograft, intestine, bladder, and heart tissue versus plasma: higher concentrations
Refractory solid tumors
  objective response: No patient had an objective response
  patients with stable disease: 3 patients
  tolerability: acceptable tolerability
high-grade gliomas
  median progression free survival (PFS): 4.3 months
  patients achieving a partial response: Three
  patients with stable disease: 6 patients

## COc1cc2c(Nc3ccc(Br)cc3F)ncnc2cc1OCC1CCN(C)CC1 [vandetanib]
[1]
  concentrations in the brain after inhibition of P-gp with everolimus: increased concentrations
